The values below come from ChEMBL document CHEMBL4715738, “In Vitro Antibacterial Activity of Curcumin-Polymyxin B Combinations against Multidrug-Resistant Bacteria Associated with Traumatic Wound Infections” (J Nat Prod, 2016).

By MIC is commonly meant the lowest concentration found to suppress growth.

Assay type in all cases: functional
Assay [1] deals with Stenotrophomonas maltophilia. Put plainly: Antibacterial activity against Stenotrophomonas maltophilia SMS01 assessed as reduction in bacterial growth incubated for 24 hrs in presence of curcumin.
For assay [2], the system named is Staphylococcus aureus. Put plainly: Antibacterial activity against vancomycin-intermediate resistant Staphylococcus aureus Mu50 assessed as reduction in bacterial growth incubated for 24 hrs in presence of curcumin.
In assay [3] the test system is Escherichia coli. Kind of assay: Additive antibacterial activity against Escherichia coli NCTC 12241 assessed as fractional inhibitory concentration index measured after 24 hrs in presence of curcumin by checkerboard assay.
Assay [4] relates to Acinetobacter baumannii. Kind of assay: Antibacterial activity against Acinetobacter baumannii NCTC 19606 assessed as reduction in bacterial growth incubated for 24 hrs in presence of curcumin.
The subject of assay [5] is Acinetobacter baumannii. Kind of assay: Synergistic antibacterial activity against Acinetobacter baumannii NCTC 19606 assessed as fractional inhibitory concentration index measured after 24 hrs in presence of curcumin by checkerboard assay. The method in brief:
(§1)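 FICI was derived from checkerboard MICs. Synergy was defined as FICI ≤ 0.5 and additive as FICI > 0.5−4.0. Where an MIC was not reached, the dilution above the maximum dose was used in the FICI calculation. Experiments were run in triplicate and reported as means.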

For assay [6], the system named is Streptococcus pyogenes. Kind of assay: Antibacterial activity against Streptococcus pyogenes SPY3 assessed as reduction in bacterial growth incubated for 24 hrs in presence of curcumin.
In assay [7] the test system is Pseudomonas aeruginosa. Put plainly: Antibacterial activity against Pseudomonas aeruginosa PA14 assessed as reduction in bacterial growth incubated for 24 hrs in presence of curcumin.
Assay [8] relates to Escherichia coli. Kind of assay: Synergistic antibacterial activity against Escherichia coli EC2 harboring CTX-M-15 assessed as fractional inhibitory concentration index measured after 24 hrs in presence of curcumin by checkerboard assay. The method in brief: as §1
Assay [9] relates to Acinetobacter baumannii. Put plainly: Synergistic antibacterial activity against Acinetobacter baumannii AB14 harboring OXA-23 clone 1 assessed as fractional inhibitory concentration index measured after 24 hrs in presence of curcumin by checkerboard assay. An outline of the steps:
as §1

The subject of assay [10] is Pseudomonas aeruginosa. Put plainly: Synergistic antibacterial activity against Pseudomonas aeruginosa PAO1 assessed as fractional inhibitory concentration index measured after 24 hrs in presence of curcumin by checkerboard assay. An outline of the steps: (§2)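 FICI calculated from combination MICs; ≤0.5 taken as synergy and >0.5–4.0 as additive. Where an MIC was not reached, the dilution above the highest concentration tested was used in the calculation. Run in triplicate and reported as means.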

In assay [11] the test system is Pseudomonas aeruginosa. Kind of assay: Antibacterial activity against Pseudomonas aeruginosa ATCC 27853 assessed as log reduction in colony forming units at MIC measured after 6 hrs by time kill assay. An outline of the steps: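 Time-kill in Mueller-Hinton 2 broth. Inoculum was a 1/1000 dilution of a 16 h overnight culture, about 10^6 CFU/mL, 10 mL per tube. Arms were each agent alone at ×1 MIC, or the combination at ×1 MIC plus ×0.5 MIC partner. Incubated at 37 °C with continuous agitation for 24 h. Samples taken at 0, 2, 4, 6 and 24 h, serially diluted and plated on IsoSensitest agar for CFU counts.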

Assay [12] concerns Streptococcus pyogenes. Kind of assay: Synergistic antibacterial activity against Streptococcus pyogenes SPY2 assessed as fractional inhibitory concentration index measured after 24 hrs in presence of curcumin by checkerboard assay. An outline of the steps: as §2
Assay [13] relates to Stenotrophomonas maltophilia. Kind of assay: Synergistic antibacterial activity against Stenotrophomonas maltophilia SMB07 assessed as fractional inhibitory concentration index measured after 24 hrs in presence of curcumin by checkerboard assay. The method in brief:
as §2

Assay [14] deals with Pseudomonas aeruginosa. Put plainly: Synergistic antibacterial activity against Pseudomonas aeruginosa ATCC 27853 assessed as fractional inhibitory concentration index measured after 24 hrs in presence of curcumin by checkerboard assay. An outline of the steps: as §2
Assay [15] has as its system Escherichia coli. Kind of assay: Antibacterial activity against Escherichia coli EC2 harboring CTX-M-15 assessed as reduction in bacterial growth incubated for 24 hrs in presence of curcumin.
In assay [16] the test system is Streptococcus pyogenes. Kind of assay: Antibacterial activity against Streptococcus pyogenes SPY2 assessed as reduction in bacterial growth incubated for 24 hrs in presence of curcumin.
The test system of assay [17] is Streptococcus pyogenes. Put plainly: Antibacterial activity against Streptococcus pyogenes SPY1 assessed as reduction in bacterial growth incubated for 24 hrs in presence of polymyxin B.
The subject of assay [18] is Staphylococcus aureus. Kind of assay: Potentiation of polymyxin B-induced antibacterial activity against Staphylococcus aureus ATCC 25923 assessed as fold reduction in polymyxin B MIC measured after 24 hrs in presence of polymyxin B by checkerboard assay.
Another assay relates to Enterococcus faecium. Kind of assay: Antibacterial activity against vancomycin-resistant Enterococcus faecium OEF42 assessed as reduction in bacterial growth incubated for 24 hrs in presence of polymyxin B.
For assay [19], the system named is Staphylococcus aureus. Kind of assay: Antibacterial activity against methicillin-resistant Staphylococcus aureus NCTC 12493 assessed as reduction in bacterial growth incubated for 24 hrs in presence of polymyxin B.
In assay [20] the test system is Escherichia coli. Kind of assay: Antibacterial activity against Escherichia coli EC2 harboring CTX-M-15 assessed as reduction in bacterial growth incubated for 24 hrs in presence of polymyxin B.
The subject of a further assay is Enterococcus faecalis. Put plainly: Antibacterial activity against […] Enterococcus faecalis ATCC 29212 assessed as reduction in bacterial growth incubated for 24 hrs in presence of polymyxin B.
Assay [21] has as its system Acinetobacter baumannii. Put plainly: Antibacterial activity against Acinetobacter baumannii AB12 harboring OXA-23 assessed as reduction in bacterial growth incubated for 24 hrs in presence of polymyxin B.
Assay [22] concerns Stenotrophomonas maltophilia. Put plainly: Bactericidal activity against Stenotrophomonas maltophilia NCTC 102586 assessed as bacterial cell death at 0.5 fold MIC measured after 4 to 6 hrs in presence of polymyxin B at MIC by time kill assay relative to control. Conditions: time 4-6 hrs. An outline of the steps:
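Time-kill in 10 mL Mueller-Hinton 2 broth, 37 °C with continuous agitation, 24 h. Inoculum was a 1/1000 dilution of a 16 h overnight culture, about 10^6 CFU/mL. Single agents at 1× MIC; combination at 1× MIC polymyxin B plus 0.5× MIC curcumin. Samples at 0, 2, 4, 6 and 24 h were serially diluted and plated on IsoSensitest agar for CFU/mL.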

The test system of assay [23] is Pseudomonas aeruginosa. Put plainly: Antibacterial activity against Pseudomonas aeruginosa PA30 harboring VIM-2 assessed as reduction in bacterial growth incubated for 24 hrs in presence of polymyxin B.
Assay [24] relates to Streptococcus pyogenes. Put plainly: Potentiation of polymyxin B-induced antibacterial activity against Streptococcus pyogenes SPY1 assessed as fold reduction in polymyxin B MIC measured after 24 hrs in presence of polymyxin B by checkerboard assay.
Assay [25] relates to Escherichia coli. Put plainly: Potentiation of polymyxin B-induced antibacterial activity against Escherichia coli EC2 harboring CTX-M-15 assessed as fold reduction in polymyxin B MIC measured after 24 hrs […] checkerboard assay. The method in brief: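 Combination MICs from the checkerboard used for FICI calculation. Where no MIC was reached, the dilution above the top dose was used in the FICI. Run in triplicate; mean values reported.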

Assay [26] has as its system Pseudomonas aeruginosa. Kind of assay: Antibacterial activity against Pseudomonas aeruginosa PA14 assessed as reduction in bacterial growth incubated for 24 hrs in presence of polymyxin B.
The subject of assay [27] is Acinetobacter baumannii. Kind of assay: Antibacterial activity against Acinetobacter baumannii NCTC 19606 assessed as reduction in bacterial growth incubated for 24 hrs in presence of polymyxin B.
The subject of assay [28] is Pseudomonas aeruginosa. Kind of assay: Potentiation of polymyxin B-induced antibacterial activity against Pseudomonas aeruginosa PAO1 assessed as fold reduction in polymyxin B MIC measured after 24 hrs in presence of polymyxin B by checkerboard assay.
In assay [29] the test system is Stenotrophomonas maltophilia. Put plainly: Potentiation of polymyxin B-induced antibacterial activity against Stenotrophomonas maltophilia NCTC 10258 assessed as fold reduction in polymyxin B MIC measured after 24 hrs in presence of polymyxin B by checkerboard assay.

Take `CC[C@H](C)CCCCC(=O)N[C@@H](CCN)C(=O)N[C@H](C(=O)N[C@@H](CCN)C(=O)N[C@H]1CCNC(=O)[C@H]([C@@H](C)O)NC(=O)[C@H](CCN)NC(=O)[C@H](CCN)NC(=O)[C@H](CC(C)C)NC(=O)[C@@H](Cc2ccccc2)NC(=O)[C@H](CCN)NC1=O)[C@@H](C)O.O=S(=O)(O)O`: the minimal inhibitory concentration (MIC) was found to be 0.024 µM in [1]; 1.5 µM with Staphylococcus aureus [2]; 0.012 µM with Acinetobacter baumannii [4]; 0.79 µM in the assay with Streptococcus pyogenes [6]; 0.012 µM in the assay on Pseudomonas aeruginosa [7]; 0.024 µM with Escherichia coli [15]. The minimal inhibitory concentration (MIC) in the assay on Streptococcus pyogenes [16] stood at 0.79 µM. Also, the “fractional inhibitory concentration index (FICI)” value in the assay on Escherichia coli [3] was found to be 0.52; in the assay on Acinetobacter baumannii [5] it was 0.068; in the assay on Escherichia coli [8], 0.266; with Acinetobacter baumannii [9] it was 0.375; with Pseudomonas aeruginosa [10], 0.031; in the assay on Streptococcus pyogenes [12] it was 0.188. Moreover, the “fractional inhibitory concentration index (FICI)” value in [13] was 0.023; in the assay on Pseudomonas aeruginosa [14] it was 0.079. In addition, in the assay with Pseudomonas aeruginosa [11], the Activity stood at 2 log10CFU/ml.

For the molecule `COc1cc(/C=C/C(=O)CC(=O)/C=C/c2ccc(O)c(OC)c2)ccc1O` [CURCUMIN], the MIC was determined as 43 µM with Streptococcus pyogenes [17]; 22 µM with Enterococcus faecium; 43 µM in the assay with Staphylococcus aureus [19]; 43 µM in the assay on Escherichia coli [20]; 87 µM in the assay with Enterococcus faecalis; 87 µM in the assay with Acinetobacter baumannii [21]. Besides, the values for the minimal inhibitory concentration (MIC) in the assay on Pseudomonas aeruginosa [23], in the assay with Pseudomonas aeruginosa [26] and in the assay with Acinetobacter baumannii [27] were 174 µM, 22 µM and 22 µM, respectively. Further, the “fold change (FC)” value (in the assay on Staphylococcus aureus [18]; in the assay with Streptococcus pyogenes [24]; in the assay on Escherichia coli [25]; in the assay with Pseudomonas aeruginosa [28]; in assay [29]) was 3 each time. Also, in assay [22], the Activity worked out at 100%.
